The subject of experiment [1] is NCI-H1975. Kind of experiment: Effect on HO-1 accumulation in human […] cells transfected with DCN1 siRNA3 by densitometric method. Format: functional, cell-based. In a few lines:
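H1975 or PC9 cells seeded in 6-well plates for 16-24h, transfected with DCN1 siRNA#3 by lipofection, with or without compound, and collected three days later. Western blot for Cullin3, DCN1, NRF2, HO-1 and NQO1, with densitometry normalized to GAPDH. Three individual experiments, means ± SD.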

The test system of experiment [2] is A549. The experiment in a line: Induction of apoptosis in human A549 cells assessed as necrotic cells at 2.5 uM after 48 hrs by Annexin V-FITC/propidium iodide staining based flow cytometry (reference value: 0.88%). The experiment is classed as functional. In general terms: A flow cytometer gives signals particle by particle.
Experiment [3] deals with T1, NEDD8-activating enzyme E1 catalytic subunit (Homo sapiens) (UniProt Q8TBC4).
T1 sequence (whole entry): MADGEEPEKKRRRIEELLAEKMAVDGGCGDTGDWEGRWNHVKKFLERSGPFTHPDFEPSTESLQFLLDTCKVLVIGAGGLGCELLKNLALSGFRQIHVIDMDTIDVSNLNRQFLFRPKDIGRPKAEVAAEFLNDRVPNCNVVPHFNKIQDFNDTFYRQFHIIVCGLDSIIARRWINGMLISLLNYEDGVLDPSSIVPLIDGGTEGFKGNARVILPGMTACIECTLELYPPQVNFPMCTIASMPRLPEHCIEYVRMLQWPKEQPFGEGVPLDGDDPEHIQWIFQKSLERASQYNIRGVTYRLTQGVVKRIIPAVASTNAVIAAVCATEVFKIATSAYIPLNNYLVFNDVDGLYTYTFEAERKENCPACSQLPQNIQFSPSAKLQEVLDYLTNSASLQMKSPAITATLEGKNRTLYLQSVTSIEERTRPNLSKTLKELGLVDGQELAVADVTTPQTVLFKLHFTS
The experiment in a line: Inhibition of NEDD8-activating enzyme E1C (unknown origin) assessed as effect on NEDD8/UBE2M complex formation up to 100 uM pre-incubated for 10 mins followed by Mg-ATP addition after 60 mins by SDS-PAGE analysis. The gist of the method:
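Cell-free NEDD8~UBE2M formation: NEDD8 E1 mixed with NEDD8, UBE2M and compound (10 and 20µM reference inhibitor, or 1, 10 and 100µM test compound) in reaction buffer, 10 min at room temperature. Started with Mg-ATP, incubated 60 min at 37°C, then 1mM DTT and non-reducing loading buffer added. Resolved on 12% SDS-PAGE.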

Each structure is given as a SMILES string. Calls of active or inactive are those of the source. The calls are words filed in the database; no cut-off is given here.

Take `C#CCSc1nc(Sc2nccs2)c(C#N)c(-c2ccc(C)cc2)n1`: the result in experiment [1] was inactive. Further, the Activity in experiment [2] is 1.22%. The inhibition entry in experiment [3] is “inactive”.

Source of the values: ChEMBL document CHEMBL4396897, “Potent 5-Cyano-6-phenyl-pyrimidin-Based Derivatives Targeting DCN1-UBE2M Interaction” (J Med Chem, 2019).
